High-throughput results from PubChem.
Most compounds without a hit are left out; they make up all but 2.8% or so of the library.
DENV2 CPE = DENV2-induced cell death inhibition; AID 651640; actives 1.7% (n = 350,000); CPE inhibition, % at 9.99 µM; DENV2-infected cells, cytopathic effect rescue, plate reader; in the data active = CPE inhibition above about 20%, passing the limit was not always enough; inconclusive = no clear call, values can overlap the other calls; tested in BHK-21 cells
SIRT5 block = inhibitors of human sirtuin-5 desuccinylase; Q9NXA8; Purified SirT5, succinyl-peptide AMC, trypsin-coupled fluorescence; inhibition, % at 15 µM; actives 1.1% (n = 330,000); in the data active = inhibition above about 15%; inconclusive = no clear call, values can overlap the other calls
Target sequence (Q9NXA8 whole entry, looked up): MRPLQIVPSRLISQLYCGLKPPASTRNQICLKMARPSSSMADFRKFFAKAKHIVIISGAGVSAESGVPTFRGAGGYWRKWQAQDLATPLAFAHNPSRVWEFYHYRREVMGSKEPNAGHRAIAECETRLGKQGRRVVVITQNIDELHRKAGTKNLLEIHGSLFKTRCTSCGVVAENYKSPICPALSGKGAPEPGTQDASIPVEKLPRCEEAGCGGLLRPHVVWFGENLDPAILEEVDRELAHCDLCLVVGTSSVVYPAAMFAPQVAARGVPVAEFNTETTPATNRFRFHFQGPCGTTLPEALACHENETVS
E-selectin induc = E-selectin induction on HUVECs. HUVEC E-selectin immunofluorescence imaging; normalized: neutral wells 0, TNF-alpha wells 100. activation, % at 7.58 µM. actives 0.37% (n = 260,000). P16581;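 active = mean E-selectin-positive cell signal at least 10% of the positive control, reached in at least 60% of replicates, without over 20% cell loss; inconclusive = no rule given, readout overlaps actives, possibly toxicity-flagged; inactive = the rest, including those meeting only one limit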
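assay system = HUVEC, human umbilical vein endothelial cells | input = 3,000 HUVEC seeded per well | medium = EGM-2 growth medium on 0.1% gelatin-coated wells | dosing = one compound dose added by pin transfer | signal = immunofluorescence imaging | read-out basis = % PE-positive cells | control set = TNF-alpha, DMSO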
Hits are given with their value; - = inactive; ? = inconclusive; . = not tested or not shown.

SMILES | DENV2 CPE | SIRT5 block | E-selectin induc
C/C(=N\OCC(=O)Nc1ccccc1C(C)(C)C)c1ccc2c(c1)OCCO2 | - | - | -
C[C@@H]1CN([C@@H](C)CO)S(=O)(=O)c2ccc(C#CC3CC3)cc2O[C@@H]1CN(C)Cc1cncnc1 | . | . | -
O=C(c1cccnc1)N1C[C@H]2[C@@H](c3ccccc31)[C@H](CO)N2Cc1ccc2c(c1)OCO2 | - | - | -
COc1ccc(NC(=O)N(C)C[C@@H]2Oc3ccc(NS(=O)(=O)c4ccc(Cl)cc4)cc3CC(=O)N([C@H](C)CO)C[C@@H]2C)cc1 | - | - | -
Cc1cc(C)n(CCNC(=O)CCc2nnc(CCc3ccccc3)o2)n1 | - | 15.2 | -
COc1ccc(S(=O)(=O)N2CCCCN3[C@H](C2)[C@@H](c2ccc(C#CC4CC4)cc2)[C@@H]3CO)cc1 | . | . | -
Cc1noc(C)c1NC(=O)Nc1ccc2c(c1)CC(=O)N([C@H](C)CO)C[C@H](C)[C@H](CN(C)C(=O)Nc1cccc3ccccc13)O2 | 63 | - | -
Cc1cccc(C(=O)O)c1O | 67.5 | . | .
CO[C@H]1CN(C)C(=O)c2cc(NC(C)=O)ccc2OC[C@@H](C)N(S(=O)(=O)c2cn(C)cn2)C[C@@H]1C | - | - | -
CC(C)NC(=O)N(C)C[C@H]1Oc2c(NC(=O)CCCCCC(=O)Nc3ccccc3N)cccc2C(=O)N([C@@H](C)CO)C[C@H]1C | - | - | 40.4
COC(=O)C[C@@H]1CC[C@@H](NC(=O)c2ccccc2)[C@@H](CO)O1 | - | - | -
COc1ccc2c(c1)C(=O)O[C@@H](c1ccccc1)C[C@@H](O)C(=O)CC2 | 33 | 20 | -
O=C(CN1CCOCC1)N[C@@H]1CC[C@H](CCNC(=O)C2CCC2)O[C@H]1CO | - | - | -
C[C@H]1CN([C@@H](C)CO)S(=O)(=O)c2ccc(C#CC3(O)CCCC3)cc2O[C@H]1CN(C)C(=O)Cc1cccnc1 | - | - | -
O=C(C1CCOCC1)N1CC(=O)N2[C@H](C1)[C@H](c1ccc(-c3ccccc3F)cc1)[C@@H]2CO | 20.5 | - | -
Cc1ccc([C@@H]2CC=C(C(=O)O)[C@H](c3ccc(Br)cc3)N2S(=O)(=O)c2ccccc2C)cc1 | 28 | - | -
CCCC(=O)Nc1ccc(-c2cn3cccnc3n2)cc1 | - | - | -
COc1cccc(NC(=O)CN(C)C(C)C(=O)Nc2ccc(S(=O)(=O)N3CCOCC3)cc2)c1 (centres undefined) | - | - | .
C[C@H]1CCCCO[C@@H](CN(C)C)[C@@H](C)CN([C@@H](C)CO)C(=O)c2cc(NC(=O)c3ccncc3)ccc2O1 | - | - | -
NC(=O)C(CCC(=O)c1ccc(Br)cc1)S(=O)(=O)c1ccccc1 (centres undefined) | 31.0 | - | -
COc1cccc(S(=O)(=O)N[C@@H]2C=C[C@@H](CC(=O)NCc3ccccc3)O[C@@H]2CO)c1 | - | - | -
COc1ccccc1NC(=O)N[C@@H]1CC[C@H](CC(=O)N[C@H](C)c2ccccc2)O[C@H]1CO | ? | - | -
CO[C@@H]1CN(C)C(=O)c2cc(NS(=O)(=O)CC(F)(F)F)ccc2OC[C@H](C)N(C(=O)c2ccc3c(c2)OCO3)C[C@@H]1C | - | . | -
Cn1cccc1/C=C1\SC(=Nc2ccccc2)NC1=O | - | - | -
C[C@H]1CN([C@@H](C)CO)C(=O)Cc2cc(NC(=O)CCN3CCOCC3)ccc2O[C@H]1CN(C)S(=O)(=O)c1cn(C)cn1 | - | - | -
SMILES | DENV2 CPE | SIRT5 block | E-selectin induc
C[C@@H]1CN([C@H](C)CO)C(=O)c2cc(NS(=O)(=O)c3ccccc3)ccc2O[C@@H](C)CCCCO[C@H]1CN(C)Cc1ccc(C(=O)O)cc1 | ? | . | -
O=C(O)c1cc(Cl)ccc1-c1ccc(/C=C/c2cc(C(F)(F)F)[nH]c(=O)n2)o1 | - | 19.7 | .
Cc1nn(C)cc1NC(=O)C[C@@H]1CC[C@@H]2[C@@H](COc3ccc(NC(=O)Nc4cccc(Cl)c4)cc3C(=O)N2C)O1 | - | - | -
C/C=C/c1ccc([C@H]2[C@@H](CO)N(C(=O)NC(C)C)[C@H]2CN(C)C(=O)CC)cc1 | - | - | -
C[C@@H]1CCCCO[C@@H](CN(C)Cc2ccccc2)[C@H](C)CN([C@@H](C)CO)C(=O)c2cc(NC(=O)Nc3cccc4ccccc34)ccc2O1 | - | - | .
COc1cccc(NC(=O)C2C3C=CC4(O3)C2C(=O)N(CCCN2CCC(C)CC2)C4C(=O)NC2CCCCC2)c1 (centres undefined) | - | - | -
Cc1ccc(S(=O)(=O)N2CCC(C(=O)OCC(=O)N(C)Cc3ccccc3)CC2)cc1C | - | 20.4 | -
C[C@@H]1CN([C@H](C)CO)C(=O)c2cc(NS(=O)(=O)c3cn(C)cn3)ccc2O[C@@H](C)CCCCO[C@H]1CN(C)S(=O)(=O)c1cccs1 | 28 | . | .
COc1ncc(C2=CC(=O)CC(C)(C)C2)cn1 | 31 | . | -
Cc1cccc(N/C=C(\[N+](=O)[O-])S(=O)(=O)c2ccccc2)c1 | - | 40 | -
CN(C)CC(=O)N1[C@H](C(=O)NCc2ccccc2F)[C@@H](CO)[C@@H]2Cn3c(cccc3=O)[C@@H]21 | - | - | -
O=C1N[C@H](Cc2ccccc2)COCn2nncc2CC[C@H]1Cc1ccccc1 | - | - | .
CC(=O)N(C)C[C@H]1Oc2ncc(-c3ccccc3C)cc2C(=O)N([C@H](C)CO)C[C@@H]1C | - | - | -
O=[N+]([O-])c1ccc(N2CCN(C(=S)c3cccc([N+](=O)[O-])c3)CC2)cc1 | - | - | .
NC(=O)CC(NC(=O)Cc1cccc2ccccc12)c1ccc(NCCc2ccc(F)cc2)c([N+](=O)[O-])c1 (centres undefined) | . | . | -
Cc1nc(S/C(=C/c2ccc(-c3cc(Cl)ccc3C)o2)C(=O)O)n[nH]1 | - | - | -
COc1ccc(CN(C)C[C@@H]2OCCCC[C@H](C)Oc3ccc(NC(=O)Nc4ccccc4)cc3C(=O)N([C@H](C)CO)C[C@H]2C)cc1 | 38.6 | . | -
CO[C@H]1CN(C)C(=O)c2cc(NC(=O)c3ccc4c(c3)OCO4)ccc2OC[C@@H](C)NC[C@H]1C | - | - | -
C[C@H]1CN([C@@H](C)CO)C(=O)c2cccc(NC(=O)CCCCCC(=O)Nc3ccccc3N)c2O[C@@H]1CN(C)Cc1ccc(Cl)c(Cl)c1 | - | - | -
O=C(C[C@H]1C=C[C@H](NC(=O)CN2CCOCC2)[C@H](CO)O1)NCCc1ccccc1 | - | 17.0 | -
CCOc1ccc(C2C(C(=O)Nc3ccc(F)cc3)=C(C)Nc3nc(CCCO)nn32)cc1 (centres undefined) | - | - | -
C[C@@H]1CN([C@H](C)CO)S(=O)(=O)c2ccc(-c3cccc(F)c3)cc2O[C@@H]1CN(C)S(=O)(=O)c1ccc(F)cc1 | - | 20.0 | -
CCO[C@H]1OC(C(=O)O)=C[C@@H](c2coc3ccccc3c2=O)[C@@H]1CCCO | - | - | -
CC(C)C#Cc1ccc2c(c1)O[C@@H](CN(C)Cc1ccccn1)[C@@H](C)CN([C@H](C)CO)S2(=O)=O | - | - | -
COc1cccc(S(=O)(=O)N[C@H]2CC[C@@H](CC(=O)NCc3ccncc3)O[C@@H]2CO)c1 | - | - | -
